Measured values pooled from the literature.
Compare with care: the assays were run in different laboratories.
HCK: Tyrosine-protein kinase HCK (HCK, Homo sapiens, UniProt P08631)

| Compound | target | observed | mode | technique | tested at | quantity | result |
| --- | --- | --- | --- | --- | --- | --- | --- |
| COc1cc2ncnc(Nc3ccc(Oc4ccccc4)c(C)c3C)c2cc1OC | HCK | enzyme activity | inhibitor |  | 1 µM | inhibition | 53% |
| COc1cc(Nc2c(C#N)cnc3cc(OCCCN4CCN(C)CC4)c(OC)cc23)c(Cl)cc1Cl | HCK | cell-free assay |  |  | 0.5 µM | remaining signal | 11.9% |
| O=C(Nc1cccnn1)N1CC(C/C=C/c2cncc(Oc3ccc(C(F)(F)F)cn3)n2)C1 | HCK | cell-free assay |  | competition with immobilised ligand | 1 µM | remaining binding | 100% |
| Cc1cnc(NC2CCOCC2)nc1-n1cnc(C(=O)NC(CN)c2cc(F)cc(Cl)c2)c1 (stereo not drawn) | HCK | enzyme activity | inhibitor | radiometric | 1 µM | remaining activity | 101% |
| CC(C)(C)c1nc2c(s1)c1nc(N)ncc1c1ccc(NS(=O)(=O)c3c(F)cccc3F)c(F)c12 | HCK | enzyme activity | inhibitor | radiometric | 1 µM | remaining activity | 82% |
| Cc1ccc(C(=O)Nc2ccc(CN3CCN(C)CC3)c(C(F)(F)F)c2)cc1C#Cc1cnc2cccnn12 | HCK | enzyme activity |  |  | 23.5 nM | remaining activity | 1.6% |
| CC(C)(O)[C@H]1CC[C@H](Nc2ccc3ncc(-c4cccc(C(F)(F)F)c4)n3n2)CC1 | HCK | enzyme activity | inhibitor |  | 1 µM | remaining activity | 40.5% |
| O=C(Nc1cnn(-c2csc(C(=O)NC3COC3)c2)c1)Nc1ccccc1Cl | HCK | enzyme activity | inhibitor |  | 5 µM | remaining activity | 94% |
| CN(C)C1CCN(CC#Cc2nn(C3CCCC3)c3nc(NCc4ccccc4)ncc23)C1 (stereo not drawn) | HCK | enzyme activity | inhibitor | FRET | 1 µM | inhibition | 2% |
| O=C1NC(=O)c2cc(Nc3ccc(F)cc3)c(Nc3ccc(F)cc3)cc21 | HCK | cell-free assay |  |  | 0.5 µM | remaining signal | 88.3% |
| CN(C(=O)c1ccccc1)c1cc(N(C)c2ccc3c(c2)CCc2ccc(C(=O)NCCN4CCOCC4)cc2C3=O)ccc1F | HCK | cell-free assay |  | competition with immobilised ligand | 1 µM | remaining binding | 100% |
| CCN(CC)CCNC(=O)c1c(C)[nH]c(/C=C2\C(=O)Nc3ccc(F)cc32)c1C | HCK | enzyme activity | inhibitor |  | 0.3 µM | inhibition | 22% |
| COc1ccc2c(c1)O[C@H](c1ccc(OC)c(OC)c1)C[C@@H]2NC(=O)C1(c2ccc3c(c2)OC(F)(F)O3)CC1 | HCK | cell-free assay |  | competition with immobilised ligand | 1 µM | remaining binding | 100% |
| Cc1ccc(Nc2nccc(N(C)c3ccc4c(C)n(C)nc4c3)n2)cc1S(N)(=O)=O | HCK | enzyme activity | inhibitor |  | 10 µM | inhibition | 90% |
| O=C(Nc1ccc(Oc2ccc(F)cc2)cc1)N1CCc2ncccc2[C@H]1c1ccc(F)cc1 | HCK | cell-free assay |  | competition with immobilised ligand | 1 µM | remaining binding | 100% |
| N#CCCc1ccc2c(c1)-c1[nH]c3ccc([N+](=O)[O-])cc3c1CC(=O)N2 | HCK | cell-free assay |  |  | 0.5 µM | remaining signal | 63.8% |
| C[C@H](c1ccnc(Nc2nc3ccc(-c4cc(N(C)C)ncn4)cc3[nH]2)c1)N1CCN(C(=O)CC(F)(F)F)CC1 | HCK | cell-free assay |  | competition with immobilised ligand | 0.1 µM | remaining binding | 91% |
| Cc1ccc(NC(=O)c2ccc(C)c(C(F)(F)F)c2)cc1C#Cc1nn(C2CCC(O)CC2)c2ncnc(N)c12 (stereo not drawn) | HCK | enzyme activity | inhibitor |  | 10 µM | remaining activity | -1% |
| O=S(=O)(NC1CCC(c2cc(F)ccc2F)(S(=O)(=O)c2ccc(Cl)cc2)CC1)C(F)(F)F (stereo not drawn) | HCK | cell-free assay |  | competition with immobilised ligand | 1 µM | remaining binding | 85% |
| COc1cc2c(N3CCN(C(=O)Nc4ccc(OC(C)C)cc4)CC3)ncnc2cc1OCCCN1CCCCC1 | HCK | cell-free assay |  |  | 0.5 µM | remaining signal | 93.2% |
| NS(=O)(=O)c1cc(NC(=O)C2(c3ccccc3Cl)CC2)ccc1Oc1cccc(Cl)c1 | HCK | cell-free assay |  | competition with immobilised ligand | 1 µM | remaining binding | 89% |
| O=C(Nc1cnn(-c2csc(C(=O)NC3COC3)c2)c1)Nc1c(F)cccc1Cl | HCK | enzyme activity | inhibitor |  | 5 µM | remaining activity | 91.3% |
| Cc1c(NC(=O)c2cc(C(N)=O)nc3cc(F)ccc23)c(C(F)(F)F)nn1Cc1ccc(C(C)(C)C)cc1 | HCK | cell-free assay |  | competition with immobilised ligand | 1 µM | remaining binding | 92% |
| CNC(=O)c1cc2c(Oc3ccc(NC(=O)C4(C(=O)Nc5ccc(F)cc5)CC4)cc3)ccnc2cc1OC | Tyrosine-protein kinase HCK, phosphorylated (HCK, Homo sapiens, UniProt P08631) | enzyme activity | inhibitor | radiometric | 1 µM | inhibition | 88% |
